# Screens from PubChem BioAssay.
# S100A4 inh HTS = inhibitors of human S100A4 binding to myosin IIA peptide; P26447; S100A4/TAMRA-MyoIIA peptide fluorescence polarization; inhibition, % at 10.7 µM; actives 0.14% (n = 360,000);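 active means mean inhibition of at least 70% across replicates, with every replicate also reaching that level; inconclusive means mean inhibition reaches 70% but some replicates fall short; inactive means mean inhibition below 70%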
# Target sequence (P26447 whole entry, looked up): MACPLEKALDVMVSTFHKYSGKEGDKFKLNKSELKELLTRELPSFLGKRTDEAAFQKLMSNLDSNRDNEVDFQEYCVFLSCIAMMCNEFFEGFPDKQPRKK
#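 System – human S100A4 monomer protein, biochemical binding assay · Buffer or medium – Calcium-containing HEPES buffer, pH 7.2 · Timing – 5 min between mix addition and reading · Also added – TAMRA-labelled myosin IIA heavy-chain peptide probe, 5 nM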
# CAL PDZ FP-1 = CAL PDZ (human) peptide binding inhibition; inhibition, % at 24.9 µM; Q9HD26; purified CAL PDZ, TMR-peptide fluorescence polarization, 1 h; actives 0.92% (n = 300,000);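 active means mean inhibition of at least 30% with at least half of replicates also reaching 30%; inconclusive means no clear call, values can overlap the other calls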;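 further: 0% = DMSO neutral control and 100% = excess unlabeled competitor peptide PRC23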
# ERAP1 HTS inh = ERAP1 (human) enzyme inhibition; inhibition, % at 10.7 µM; Q9NZ08; actives 0.15% (n = 340,000); recombinant ERAP1, Leu-AMC fluorescence, 60 min;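 active means mean replicate inhibition of at least 30%, or all replicates individually reaching that 30% level; inactive means mean below 30% and not every replicate reaching it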;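 further: 0% = neutral control wells and 100% = L-leucinethiol positive control wells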
# DENV2 CPE = protects cells from dengue virus 2 cytopathic effect | DENV2-infected cells, cytopathic effect rescue, plate reader | CPE inhibition, % at 9.99 µM | actives 1.7% (n = 350,000) | AID 651640; in the data active means CPE inhibition above about 20%, passing the limit was not always enough; inconclusive means no clear call, values can overlap the other calls; tested in BHK-21 cells;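 further: 0% = median of neutral control wells and 100% = median of positive control wells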
# SIRT5 inh = inhibitors of human sirtuin-5 desuccinylase. Q9NXA8. Purified SirT5, succinyl-peptide AMC, trypsin-coupled fluorescence. inhibition, % at 15 µM. actives 1.1% (n = 330,000); in the data active means inhibition above about 15%; inconclusive means no clear call, values can overlap the other calls
# Target sequence (Q9NXA8 whole entry, looked up): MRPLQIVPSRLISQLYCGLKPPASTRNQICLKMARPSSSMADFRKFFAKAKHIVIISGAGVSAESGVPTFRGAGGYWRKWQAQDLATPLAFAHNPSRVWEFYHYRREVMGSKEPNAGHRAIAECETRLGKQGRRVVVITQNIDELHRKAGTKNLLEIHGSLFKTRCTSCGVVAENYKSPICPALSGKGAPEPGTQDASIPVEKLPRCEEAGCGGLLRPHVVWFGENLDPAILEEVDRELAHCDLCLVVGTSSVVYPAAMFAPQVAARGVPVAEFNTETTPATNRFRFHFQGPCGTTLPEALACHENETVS
# CAL PDZ FP-2 = inhibitors of human CAL PDZ peptide binding. purified CAL PDZ, TMR-peptide fluorescence polarization, 1 h. inhibition, % at 20 µM. actives 0.02% (n = 330,000). AID 504414;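 active means highest replicate inhibition of at least 40%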;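 further: plate controls were DMSO neutral control wells for no effect and unlabeled competitor peptide control wells for full effect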
#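 Material: tagged CAL PDZ domain; buffer or medium: 25 mM sodium phosphate pH 7.4, 150 mM NaCl, TCEP, IgG, Thesit; compound dosing: single point, 20 µM; schedule: 1 h incubation at room temperature before polarization reading; measured by: FP readout, S and P plane fluorescence; read-out basis: percent inhibition from loss of millipolarization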
# * marks the source's active call; other numbers are inactive results; ? = inconclusive; · = no result given. Only some compounds are listed: those with a hit (about 2.9% of all), similar ones and a draw of the others.
SMILES,S100A4 inh HTS,CAL PDZ FP-1,ERAP1 HTS inh,DENV2 CPE,SIRT5 inh,CAL PDZ FP-2
C[C@H]1CCCCO[C@H](CN(C)C(=O)Nc2cccc3ccccc23)[C@@H](C)CN([C@@H](C)CO)C(=O)c2cc(NC(=O)Nc3ccc(C(F)(F)F)cc3)ccc2O1,-6,·,-5,2,2,·
O=S(=O)(c1cccc(F)c1)N1[C@@H]2CNC[C@H]1C2c1ccc(-c2cccc(F)c2)cc1 (some centres undefined),-8,·,-1,-14,-3,·
C/C=C/c1ccc2c(c1)[C@H]1[C@H](CCN1C(=O)Cc1cccnc1)[C@@H](CO)N2C,-3,·,-2,18,5,·
CN1C(=O)c2cc(NC(=O)c3cccs3)ccc2OC[C@@H]2O[C@@H](CC(=O)NCCN3CCCCC3)CC[C@H]21,-4,·,-2,41*,-1,·
CCSc1nnc(NC(=O)CN2C(=O)NC3(CCCC3)C2=O)s1,1,78*,2,9,-2,0
COc1cccc(C(=O)N2CCOCC2)c1,4,0,-1,33*,-2,2
CC(C)CC#Cc1cnc2c(c1)C(=O)N([C@@H](C)CO)C[C@H](C)[C@H](CN(C)C(=O)c1ccc(F)cc1)O2,2,·,-1,-9,0,·
Cc1noc(C)c1S(=O)(=O)Nc1ccc2c(c1)CC(=O)N([C@@H](C)CO)C[C@H](C)[C@@H](CN(C)CC1CC1)O2,2,·,0,-3,·,·
COc1ccc(CCN(Cc2cc3ccc(C)cc3n3nnnc23)C(C)=O)cc1OC,-1,-2,-14,-5,26*,-3
C[C@@H]1CN([C@@H](C)CO)C(=O)Cc2cc(N(C)C)ccc2O[C@@H]1CN(C)Cc1ccc(C(=O)O)cc1,-15,·,-3,33*,-1,·
O=C(OCc1ccccc1)c1ccc(NCc2cc(O)ccc2O)cc1,-2,-2,-2,-4,·,0
Cc1noc(C)c1NC(=O)Nc1ccc2c(c1)C(=O)N([C@@H](C)CO)C[C@@H](C)[C@H](CN(C)C(=O)Nc1ccc(F)cc1)OCCCC[C@@H](C)O2,3,·,0,2,-1,·
COC(=O)c1ccc(NC(=O)CNc2ccccc2)cc1,8,43*,-2,-7,·,-1
COc1ccc(C(=O)NCCOc2cccc(Oc3ccccc3)c2)cc1OC,0,-2,-1,48*,-2,0
CCC(=O)N1CCC2(CC1)CN(S(=O)(=O)c1ccccc1)[C@@H](CO)c1[nH]c3cc(OC)ccc3c12,-4,·,-3,28*,2,·
Cn1cc([N+](=O)[O-])c(C(=O)Nc2ccc(C(=O)N3CCCCC3)cc2)n1,-1,-1,0,39*,-5,0
Cc1ccc([C@@H]2[C@@H]3C(=O)N(C)C(=O)[C@@H]3[C@]3(C)C(=O)N(Cc4ccc(-c5ccccc5)cc4)CC(=O)N23)o1,-3,1,-7,92*,·,0
Cc1noc(C)c1NC(=O)N(C)C[C@@H]1OCCCC[C@H](C)Oc2ccc(NC(=O)NC(C)C)cc2C(=O)N([C@H](C)CO)C[C@@H]1C,-14,·,6,0,-1,·
CO[C@H]1CN(C)C(=O)c2cc(NC(=O)CC(F)(F)F)ccc2OC[C@@H](C)N(C(=O)C2CC2)C[C@H]1C,-31,·,2,38*,·,·
CC1(C#N)c2ccccc2C(Br)=CN1C(=O)c1ccccc1 (centres undefined),-5,4,·,31*,·,0
O=C(c1ccc(NS(=O)(=O)c2cccc(F)c2)cc1)N1CCCCC1,-1,36*,-4,5,0,-2
CCCNC(=O)C[C@@H]1C[C@H]2c3cc(NC(=O)COC)ccc3O[C@H]2[C@H](CO)O1,-3,·,0,3,-3,·
CCOC(=O)C1=CCC2C(=O)N(C3CCCCC3)C(=O)C12 (centres undefined),11,·,10,?,18*,·
O=C1CN(S(=O)(=O)c2ccccc2)C[C@@H]2[C@H](c3ccc(C#Cc4ccccc4)cc3)[C@H](CO)N12,-25,·,-1,3,25*,·
Cc1ccc(C)c(OCC(O)CN2CCC(Cc3ccccc3)CC2)c1 (centres undefined),-3,37*,2,1,-4,-2
SMILES,S100A4 inh HTS,CAL PDZ FP-1,ERAP1 HTS inh,DENV2 CPE,SIRT5 inh,CAL PDZ FP-2
O=C(O)c1cccc(N2C(=O)/C(=C/c3ccc(SCc4ccc(Cl)cc4)o3)SC2=S)c1,5,-4,-1,-3,21*,-2
C[C@@H]1CCCCO[C@@H](CN(C)C(=O)Cc2ccccc2)[C@H](C)CN([C@@H](C)CO)C(=O)c2cc(NS(=O)(=O)c3cn(C)cn3)ccc2O1,-3,·,-2,-11,7,·
Cc1ccc(N(CC(=O)N2CCCCCC2)S(C)(=O)=O)cc1Cl,3,·,2,-5,6,0
COc1ccc(NC(=S)NC(=O)C2CCCCC2)cc1,5,0,0,-2,-3,0
COc1ccc(NC(=O)NNc2cc(N3CCOCC3)nc(N3CCOCC3)n2)cc1,-3,·,1,-1,-1,0
CCCN(CC(=O)Nc1ccccc1OC)C(=O)CC1CCCC1,0,0,-1,-4,1,2
COc1cccc(S(=O)(=O)N[C@@H]2CC[C@H](CC(=O)NCc3ccc(Cl)cc3)O[C@H]2CO)c1,24,·,-1,-9,0,·
O=S(=O)(Cc1ccccc1)NCC[C@@H]1CC[C@H](NS(=O)(=O)c2ccc(F)cc2)[C@@H](CO)O1,-3,·,0,1,-3,·
COc1ccc(NC(=O)N2CC(=O)N3[C@H](C2)[C@H](c2ccc(C#CCC4CCCC4)cc2)[C@@H]3CO)cc1,-5,·,-1,5,15*,·
Cc1ccc(S(=O)(=O)N(C)C[C@H]2Oc3cc(C#Cc4ccncc4)ccc3S(=O)(=O)N([C@H](C)CO)C[C@@H]2C)cc1,-19,·,0,?,18*,·
C[C@@H]1CN([C@H](C)CO)C(=O)Cc2cc(NC(=O)c3ccncc3)ccc2O[C@@H]1CN(C)S(=O)(=O)c1ccc(Cl)cc1,-31,·,-1,17,4,·
